≈ marks a conversion by molar mass, not a printed value.
Key:
[1] = target: T1, Prostaglandin G/H synthase 1 (Mus musculus, UniProt P22437); assay: Inhibition of COX1-mediated PGE2 production in mouse J774 cells preincubated for 15 mins measured after 30 mins by radioimmunoassay; format: cell-based
T1 sequence (P22437 whole entry): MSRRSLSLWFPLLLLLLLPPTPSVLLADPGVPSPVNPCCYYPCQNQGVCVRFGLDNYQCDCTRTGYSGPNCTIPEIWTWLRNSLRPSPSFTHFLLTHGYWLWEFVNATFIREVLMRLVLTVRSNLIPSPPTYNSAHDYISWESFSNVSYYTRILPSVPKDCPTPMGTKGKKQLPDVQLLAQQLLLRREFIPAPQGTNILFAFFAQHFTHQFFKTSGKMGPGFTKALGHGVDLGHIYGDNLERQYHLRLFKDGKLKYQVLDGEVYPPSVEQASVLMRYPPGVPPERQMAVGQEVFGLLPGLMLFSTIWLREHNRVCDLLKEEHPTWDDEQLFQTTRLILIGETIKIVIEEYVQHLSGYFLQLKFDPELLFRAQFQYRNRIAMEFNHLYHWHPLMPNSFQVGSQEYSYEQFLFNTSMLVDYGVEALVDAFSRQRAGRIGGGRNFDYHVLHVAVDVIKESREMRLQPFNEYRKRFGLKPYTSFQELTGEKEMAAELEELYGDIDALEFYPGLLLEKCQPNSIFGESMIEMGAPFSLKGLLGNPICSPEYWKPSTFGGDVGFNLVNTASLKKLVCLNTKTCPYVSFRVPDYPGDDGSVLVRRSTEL
How it was run: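 Murine J774 macrophages in DMEM/10% FBS, adhered 2 h at 37 °C. […] Supernatant PGE2 measured by RIA. Triplicate wells, mean of three experiments; IC50 by sigmoidal variable-slope fit.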

J774 = assay: Selectivity index, ratio of IC50 for COX1-mediated PGE2 production to IC50 for COX2-mediated PGE2 production in mouse J774 cells; format: cell-based
How it was run: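 Ratio of the COX-1 IC50 to the COX-2 IC50, both from PGE2 RIA in J774 cells. For COX-1, cells were given compound for 15 min, then 15 μM arachidonic acid for 30 min; lower concentrations (0.01–1 μM) were tested when warranted. For COX-2, cells were given LPS 10 µg/mL for 24 h with compound at 0.01–10 μM. IC50 came from a sigmoidal variable-slope fit.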

[2] = target: T2, Prostaglandin G/H synthase 2 (Mus musculus) (UniProt Q05769); assay: Inhibition of COX2-mediated PGE2 production in LPS-induced mouse J774 cells by radioimmunoassay relative to control; format: cell-based; set-up: concentration or dose not given beside the values; details: concentration not given here
T2 sequence (whole entry): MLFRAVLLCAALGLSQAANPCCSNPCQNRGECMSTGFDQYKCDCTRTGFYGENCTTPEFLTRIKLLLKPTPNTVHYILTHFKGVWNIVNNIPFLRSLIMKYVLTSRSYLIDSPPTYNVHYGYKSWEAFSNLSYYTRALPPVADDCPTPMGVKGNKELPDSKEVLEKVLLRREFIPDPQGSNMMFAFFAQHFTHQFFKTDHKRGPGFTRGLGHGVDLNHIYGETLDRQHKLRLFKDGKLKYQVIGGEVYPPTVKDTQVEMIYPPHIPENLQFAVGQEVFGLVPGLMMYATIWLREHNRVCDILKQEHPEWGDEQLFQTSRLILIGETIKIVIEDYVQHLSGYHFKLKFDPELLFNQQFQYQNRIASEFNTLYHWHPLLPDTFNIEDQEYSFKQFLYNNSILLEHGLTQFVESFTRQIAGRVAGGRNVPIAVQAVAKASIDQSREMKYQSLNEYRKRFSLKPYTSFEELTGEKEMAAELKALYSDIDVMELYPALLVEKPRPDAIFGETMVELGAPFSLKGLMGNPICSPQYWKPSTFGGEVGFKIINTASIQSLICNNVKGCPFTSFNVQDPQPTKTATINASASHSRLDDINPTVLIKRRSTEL
How it was run: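 J774 cells, cultured as for the COX-1 assay, were stimulated 24 h with E. coli LPS (10 µg/mL) to induce COX-2, with or without compound at 0.01–10 μM. Supernatant PGE2 was measured by RIA as % inhibition versus control, triplicate wells, mean of three experiments. IC50 came from a sigmoidal variable-slope dose-response fit.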

[3] = target: T3, Prostaglandin G/H synthase 2 (Mus musculus, UniProt Q05769); assay: Inhibition of COX2-mediated PGE2 production in LPS-induced mouse J774 cells by radioimmunoassay; format: cell-based
T3 sequence (Q05769 whole entry): T2 sequence (whole entry)
How it was run: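 J774 murine macrophages stimulated 24 h with E. coli LPS (10 µg/mL) to induce COX-2, with or without compound (0.01–10 μM). Supernatant PGE2 measured by RIA; percent inhibition against controls. Triplicate wells, mean of three experiments; IC50 from sigmoidal variable-slope fit.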

[4] = target: T4, Prostaglandin G/H synthase 1 (Mus musculus) (UniProt P22437); assay: Inhibition of COX1-mediated PGE2 production in mouse J774 cells at 10 uM preincubated for 15 mins measured after 30 mins by radioimmunoassay relative to control; format: cell-based
T4 sequence (whole entry): T1 sequence (P22437 whole entry)
How it was run: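 Murine J774 macrophages in DMEM with 10% FBS, glutamine, HEPES, pyruvate and antibiotics, adhered 2 h at 37 °C in 5% CO2. Medium was refreshed, cells were pretreated with compound for 15 min, then given 15 μM arachidonic acid for 30 min at 37 °C. PGE2 in supernatant was measured by RIA as % inhibition versus control, triplicate wells, mean of three experiments.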

Mus musculus [5] = assay: Analgesic activity in Swiss albino mouse assessed as reduction of acetic acid-induced writhing at 21 nmol/kg, po after 5 mins; format: functional; set-up: scale not given: the % may be the effect or the level left
How it was run: (§1)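 Male Swiss albino mice (23-25 g), standard diet and water ad libitum, 23 ± 1 °C, 12 h light/dark cycle. Test compound given orally; 0.6% acetic acid (10 mL/kg) injected ip. Stretching movements counted for 10 min, beginning 5 min after administration.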

Rattus norvegicus [6] = assay: Antiinflammatory activity in rat assessed as reduction of carrageenan-induced paw pressure at 20 mg/kg, po after 30 mins post carrageenan-challenge; format: functional; set-up: scale not given: the % may be the effect or the level left
How it was run: (§2)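 Rats (Sprague-Dawley or Wistar, 150-200 g) received intraplantar carrageenan 4 h before testing, then oral compound or CMC vehicle. Paw-pressure threshold read before treatment and at 15, 30, 45 and 60 min after treatment, compared with saline and carrageenan controls.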

Mus musculus [7] = assay: Analgesic activity in Swiss albino mouse assessed as reduction of acetic acid-induced writhing at 42 nmol/kg, po after 5 mins; format: functional; set-up: scale not given: the % may be the effect or the level left; how it was run: as §1
Rattus norvegicus [8] = assay: Antiinflammatory activity in rat assessed as reduction of carrageenan-induced paw pressure at 40 mg/kg, po after 60 mins post carrageenan-challenge; format: functional; set-up: scale not given: the % may be the effect or the level left; how it was run: as §2
Rattus norvegicus [9] = assay: Antiinflammatory activity in rat assessed as reduction of carrageenan-induced paw pressure at 20 mg/kg, po after 15 mins post carrageenan-challenge; format: functional; set-up: scale not given: the % may be the effect or the level left; how it was run: as §2
Rattus norvegicus [10] = assay: Antiinflammatory activity in rat assessed as reduction of carrageenan-induced paw pressure at 40 mg/kg, po after 30 mins post carrageenan-challenge; format: functional; set-up: scale not given: the % may be the effect or the level left; how it was run: as §2
Rattus norvegicus [11] = assay: Antiinflammatory activity in rat assessed as reduction of carrageenan-induced paw pressure at 40 mg/kg, po after 45 mins post carrageenan-challenge; format: functional; set-up: scale not given: the % may be the effect or the level left; how it was run: as §2
Rattus norvegicus [12] = assay: Antiinflammatory activity in rat assessed as reduction of carrageenan-induced oedema in right hind paw at 40 mg/kg, po after 4 hrs post carrageenan-challenge; format: functional; set-up: scale not given: the % may be the effect or the level left
How it was run: (§3)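 Sprague-Dawley or Wistar rats (150-200 g). Carrageenan injected intraplantar; oral treatment with test compound or CMC vehicle. Right hind paw volume measured 4 h after carrageenan and compared with saline- and carrageenan-treated controls.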

Liver = assay: Induction of nitrite/nitrate production in Wistar rat liver homogenates at 1 mM; format: functional, tissue-based; details: TDE = time-dependent effect
How it was run: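 Liver from male Wistar rats (250–350 g), perfused with cold buffer (pH 7.4), homogenized 1:5 w/v. Homogenate in K2HPO4/EDTA buffer pH 7.4 with 1 mM glutathione, NADH and NADPH at 37 °C; compound added from DMSO at 1 mM final. Aliquots at 5-120 min into H2SO4/KI; quantified against sodium nitrite calibration.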

[13] = Solubility of the compound in PBS buffer at pH 7.4 by HPLC analysis; format: physicochemical
How it was run: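 20 mM DMSO stocks diluted 1:100 into 0.01 M PBS pH 7.4 in duplicate wells of a solubility filter plate, shaken 90 min at 300 rpm. Seven-point calibration standards from 1 to 200 μM.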

[14] = Solubility of the compound in simulated gastric fluid without pepsin at pH 1.5 by HPLC analysis; format: physicochemical
How it was run: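 Compound from 20 mM DMSO stock diluted 1:100 into 0.05 M simulated gastric fluid without pepsin (pH 1.5 with HCl), duplicate wells on a solubility filter plate, shaken 90 min at 300 rpm. Seven-point calibration standards from 1 to 200 μM.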

Rattus norvegicus [15] = assay: Antiinflammatory activity in rat assessed as reduction of carrageenan-induced paw pressure at 40 mg/kg, po after 15 mins post carrageenan-challenge; format: functional; set-up: scale not given: the % may be the effect or the level left; how it was run: as §2
Rattus norvegicus [16] = assay: Antiinflammatory activity in rat assessed as reduction of carrageenan-induced paw pressure at 20 mg/kg, po after 60 mins post carrageenan-challenge; format: functional; set-up: scale not given: the % may be the effect or the level left; how it was run: as §2
Rattus norvegicus [17] = assay: Antiinflammatory activity in rat assessed as reduction of carrageenan-induced oedema in right hind paw at 20 mg/kg, po after 4 hrs post carrageenan-challenge; format: functional; set-up: scale not given: the % may be the effect or the level left; how it was run: as §3
Rattus norvegicus [18] = assay: Antiinflammatory activity in rat assessed as reduction of carrageenan-induced paw pressure at 20 mg/kg, po after 45 mins post carrageenan-challenge; format: functional; set-up: scale not given: the % may be the effect or the level left; how it was run: as §2
Mus musculus [19] = assay: Analgesic activity in Swiss albino mouse assessed as reduction of acetic acid-induced writhing at 36.8 nmol/kg, po after 5 mins; format: functional; set-up: scale not given: the % may be the effect or the level left; how it was run: as §1
Mus musculus [20] = assay: Analgesic activity in Swiss albino mouse assessed as reduction of acetic acid-induced writhing at 18.4 nmol/kg, po after 5 mins; format: functional; set-up: scale not given: the % may be the effect or the level left; how it was run: as §1
Mus musculus [21] = assay: Analgesic activity in Swiss albino mouse assessed as reduction of acetic acid-induced writhing at 73.6 nmol/kg, po after 5 mins; format: functional; set-up: scale not given: the % may be the effect or the level left; how it was run: as §1
Mus musculus [22] = assay: Analgesic activity in Swiss albino mouse assessed as reduction of acetic acid-induced writhing at 5.5 nmol/kg, po after 5 mins; format: functional; set-up: scale not given: the % may be the effect or the level left; how it was run: as §1
Aorta = assay: Vasorelaxant activity in Wistar rat endothelium-denuded thoracic aortic ring assessed as inhibition of KCl-induced contractile tone in presence of guanylate cyclase inhibitor ODQ; format: functional, tissue-based
How it was run: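 Male normotensive Wistar rats (250–350 g); thoracic aortic rings, endothelium removed by rubbing, removal confirmed by <10% relaxation to ACh (10 µM) in KCl (30 mM)-contracted rings. ODQ 1 µM incubated after confirmation; rings contracted with KCl 30 mM, then 3-fold increasing compound concentrations (1 nM–10 µM). Isometric tension; pIC50 from half reduction of KCl tone; mean ± SE, 6–10 experiments.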

| SMILES | IC50 [1] | Ratio IC50 (J774) | inhibition [2] | inhibition [4] | Activity (Rattus norvegicus [6]) | Activity (Rattus norvegicus [8]) | Activity (Rattus norvegicus [9]) | Activity (Rattus norvegicus [10]) | Activity (Rattus norvegicus [11]) | Activity (Rattus norvegicus [12]) | solubility [13] | solubility [14] | Activity (Rattus norvegicus [15]) | Activity (Rattus norvegicus [16]) | Activity (Rattus norvegicus [17]) | Activity (Rattus norvegicus [18]) | further results |
| --- | --- | --- | --- | --- | --- | --- | --- | --- | --- | --- | --- | --- | --- | --- | --- | --- | --- |
| Cc1c(C(N)C(=O)OCCCCO)cc(-c2ccc(S(C)(=O)=O)cc2)n1-c1cccc(F)c1 (stereo unspecified) | > 10000 nM | > 6.67 | 100% | 23% |  |  |  |  |  |  |  |  |  |  |  |  | IC50 [3]: 1500 nM |
| Cc1c(CC(=O)OCCO[N+](=O)[O-])cc(-c2ccc(S(C)(=O)=O)cc2)n1-c1cccc(F)c1 |  |  |  |  | 35% | 23% | 18% | 80% | 60% | 40% | 1.6 µM (≈ 0.762 µg/mL) | < 1 µM | 50% | 10% | 17% | 29% | Activity (Mus musculus [5]): 30.8%; Activity (Mus musculus [7]): 48.8%; Activity (Liver): tde |
| Cc1c(C(N)C(=O)OCCCO[N+](=O)[O-])cc(-c2ccc(S(C)(=O)=O)cc2)n1-c1ccc(F)cc1 (stereo unspecified) | > 10000 nM | > 12.2 | 95% | 0% | 44% | 16% | 25% | 70% | 53% | 45% | 80 µM (≈ 40.4 µg/mL) | > 200 µM | 40% | 15% | 15% | 27% | Activity (Mus musculus [19]): 46.1%; Activity (Mus musculus [20]): 36.2%; Activity (Mus musculus [21]): 59.6%; Activity (Mus musculus [22]): 19%; IC50 (Aorta): 2190 nM |

Reference: ChEMBL document CHEMBL2151030, “Improving the solubility of a new class of antiinflammatory pharmacodynamic hybrids, that release nitric oxide and inhibit cycloxygenase-2 isoenzyme” (Eur J Med Chem, 2012)
